# Results from ChEMBL document CHEMBL1157404, “Linear and cyclic peptides from the entomopathogenic bacterium Xenorhabdus nematophilus” (J Nat Prod, 2008).
# Active and inactive are the calls of the source. The calls are words filed in the database; no cut-off is given here. Bridge positions count the residues as written; N and C are the ends. Square brackets hold non-standard residues; d marks the D form. Peptide text beside a SMILES is read from it. * marks the point of attachment. NMeF = CN[C@@H](Cc1ccccc1)C(=O)O; NMeL = CN[C@@H](CC(C)C)C(=O)O; NHPhenethyl = c1ccc(CCN*)cc1; PhAc = O=C(Cc1ccccc1)*; βAla = NCCC(=O)O
# Tests used:
# [1] = test system: Mammaliicoccus lentus; test: Antibacterial activity against Staphylococcus lentus DSM 6672; format: functional
# [2] = test system: Pseudomonas syringae; test: Antibacterial activity against Pseudomonas syringae var.aptata DSM 50252; format: functional
# [3] = test system: Xanthomonas campestris; test: Antibacterial activity against Xanthomonas campestris DSM 2405; format: functional
# [4] = test system: Bacillus subtilis; test: Antibacterial activity against Bacillus subtilis DSM 347; format: functional
# [5] = test system: Artemia salina; test: Toxicity against Artemia salina assessed as number of immotile nauplii per well after 24 hrs; format: organism-based
# Outline: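 Compounds were serially diluted 2-fold over 50 to 0.781 µg/well in microplate wells, and the wells were dried before the brine shrimp nauplii were exposed.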
# [6] = test system: Xanthomonas campestris; test: Antibacterial activity against Xanthomonas campestris DSM 2405 at 40 ug/mL; format: functional, organism-based
# [7] = test system: Bacillus subtilis; test: Antibacterial activity against Bacillus subtilis DSM 347 at 40 ug/mL; format: functional, organism-based
# [8] = test system: Escherichia coli; test: Antibacterial activity against Escherichia coli K12 DSM 489 at 40 ug/mL; format: functional, organism-based
# [9] = test system: Ralstonia solanacearum; test: Antibacterial activity against Ralstonia solanacearum DSM 9544 at 40 ug/mL; format: functional, organism-based
# [10] = test system: Mammaliicoccus lentus; test: Antibacterial activity against Staphylococcus lentus DSM 6672 at 40 ug/mL; format: functional, organism-based
# [11] = test system: Pseudomonas fluorescens; test: Antibacterial activity against Pseudomonas fluorescens NCIMB 10586 at 40 ug/mL; format: functional, organism-based
# [12] = test system: Pseudomonas syringae; test: Antibacterial activity against Pseudomonas syringae var.aptata DSM 50252 at 40 ug/mL; format: functional, organism-based
# [13] = test system: Erwinia amylovora; test: Antibacterial activity against Erwinia amylovora at 40 ug/mL; format: functional, organism-based
# [14] = test system: Nakaseomyces glabratus; test: Antifungal activity against Candida glabrata DSM 6425 at 40 ug/mL; format: functional, organism-based
# [15] = test system: Galleria mellonella; test: Insecticidal activity against Galleria mellonella after 6 days; format: functional, organism-based
# Outline: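 Oral toxicity test on greater wax moth larvae. Compounds were dissolved at 1 mg/mL in 50% aqueous EtOH. Larvae were held at 35 °C for 6 days, then mortality and ability to spin silk were recorded. Four replicates were run, with two for one compound.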
# [16] = test system: Ralstonia solanacearum; test: Antibacterial activity against Ralstonia solanacearum DSM 9544; format: functional
# [17] = test system: Erwinia amylovora; test: Antibacterial activity against Erwinia amylovora; format: functional
# [18] = test system: Pseudomonas fluorescens; test: Antibacterial activity against Pseudomonas fluorescens NCIMB 10586; format: functional
SMILES,Activity [1] [%],MIC [2] [µg/mL],MIC [3] [µg/mL],MIC [4] [µg/mL],IC50 [5] [µg/mL],Activity [6],Activity [7],Activity [8],Activity [9],Activity [10],Activity [11],Activity [12],Activity [13],Activity [14],Activity [15],MIC [16] [µg/mL],MIC [17] [µg/mL],MIC [18] [µg/mL]
CC(C)CC(NC(=O)[C@@H](O)[C@@H](O)C1CCCN1)C1Cc2cccc(O)c2C(=O)O1 (stereo partly specified),70,40,40,20,9,,,,,,,,,,,,,
CC[C@H](C)C(=O)C(=O)NCCc1c[nH]c2ccccc12 [NEMATOPHIN],,,,,50,inactive,inactive,inactive,inactive,inactive,inactive,inactive,inactive,inactive,,,,
C[C@H]1OC(=O)CCNC(=O)[C@H](Cc2c[nH]c3ccccc23)NC(=O)[C@H](Cc2c[nH]c3ccccc23)NC(=O)[C@H]1NC(=O)Cc1ccccc1 [XENEAMATIDE] (PhAc-TWW[βAla]; ester 1-C),,10,,10,,,,,,,,,,,Active,10,10,10
CN[C@@H](CC(C)C)C(=O)N(C)[C@@H](Cc1ccccc1)C(=O)NCCc1ccccc1 [XENORTIDE A] (H-[NMeL]-[NMeF]-NHPhenethyl),,,,,200,inactive,inactive,inactive,inactive,inactive,inactive,inactive,inactive,inactive,,,,
CN[C@@H](CC(C)C)C(=O)N(C)[C@@H](Cc1ccccc1)C(=O)NCCc1c[nH]c2ccccc12 [XENORTIDE B],,,,,200,inactive,inactive,inactive,inactive,inactive,inactive,inactive,inactive,inactive,,,,
